Measurements taken from ChEMBL document CHEMBL1177711, “Novel quinolizidinyl derivatives as antiarrhythmic agents: 2. Further investigation” (J Med Chem, 2010).
Activity calls are given as the source filed them.

How the values were obtained:
Aorta [1] = assay: Vasorelaxant activity in potassium depolarized guinea pig aortic strip assessed as inhibition of calcium-induced contraction at 100 uM; format: functional; conditions: Cavia porcellus
[2] = Negative chronotropic activity against potassium-induced contraction in guinea pig left atrium assessed as decrease atrial rate; format: functional, tissue-based; conditions: Cavia porcellus, Cardiac atrium
[3] = Negative chronotropic activity against potassium-induced contraction in guinea pig left atrium assessed as decrease atrial rate at 10 uM relative to control; format: functional, Cavia porcellus, Cardiac atrium; set-up: scale not given: the % may be the effect or the level left
[4] = Negative inotropic activity against potassium-induced contraction in guinea pig left atrium assessed as decrease in developed tension at 10 uM relative to control; format: functional, Cavia porcellus, Cardiac atrium; set-up: scale not given: the % may be the effect or the level left
[5] = Antiarrhythmic activity in sinusoidal alternating current-induced guinea pig left atrium assessed as increase in current strength at which extra beats occur measured every 30 mins; format: functional, tissue-based; conditions: Cavia porcellus, Cardiac atrium, 0.5 h
How it was run: (§1)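 Isolated guinea pig left atria, electrically driven at 1 Hz, were exposed to sinusoidal alternating current to induce arrhythmia. The read-out was the rise in the ac-arrhythmia threshold over concentrations up to 100 μM.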

[6] = Antiarrhythmic activity in sinusoidal alternating current-induced guinea pig left atrium assessed as increase in current strength at which extra beats occur at 10 uM measured every 30 mins; format: functional, Cavia porcellus, Cardiac atrium; how it was run: as §1
[7] = Cardioprotective effect in Langendorff perfused guinea pig spontaneously beating […] assessed as duration of ventricular action potential at 10 uM (RVb = 140 to 161 +/- 2 to 8 ms); format: functional, Cavia porcellus, Cardiac ventricle
How it was run: (§2)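 Whole guinea pig hearts were Langendorff-perfused and their ECG recorded at graded concentrations. Intervals read were PR (atrioventricular conduction time), QT (ventricular action potential duration) and QRS (intraventricular conduction time).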

[8] = Cardioprotective effect in Langendorff perfused guinea pig spontaneously beating […] assessed as duration of ventricular action potential at 1 uM (RVb = 140 to 161 +/- 2 to 8 ms); format: functional, Cavia porcellus, Cardiac ventricle; how it was run: as §2
[9] = Cardioprotective effect in Langendorff perfused guinea pig spontaneously beating […] assessed as atrioventicular conduction time at 1 uM (RVb = 50 to 55 +/- 1 to 4 ms); format: functional; conditions: Cavia porcellus; how it was run: as §2
[10] = Cardioprotective effect in Langendorff perfused guinea pig spontaneously beating […] assessed as duration of ventricular action potential at 0.1 uM (RVb = 140 to 161 +/- 2 to 8 ms); format: functional, Cavia porcellus, Cardiac ventricle; how it was run: as §2
[11] = Cardioprotective effect in Langendorff perfused guinea pig spontaneously beating […] assessed as duration of ventricular action potential at 0.01 uM (RVb = 140 to 161 +/- 2 to 8 ms); format: functional, Cavia porcellus, Cardiac ventricle; how it was run: as §2
[12] = Cardioprotective effect in Langendorff perfused guinea pig spontaneously beating […] assessed as duration of ventricular action potential at 0.001 uM (RVb = 140 to 161 +/- 2 to 8 ms); format: functional, Cavia porcellus, Cardiac ventricle; how it was run: as §2
[13] = Cardioprotective effect in Langendorff perfused guinea pig spontaneously beating […] assessed as intraventicular conduction time at 10 uM (RVb = 19 to 24 +/- 1 to 2 ms); format: functional; conditions: Cavia porcellus; how it was run: as §2
[14] = Cardioprotective effect in Langendorff perfused guinea pig spontaneously beating […] assessed as intraventicular conduction time at 1 uM (RVb = 19 to 24 +/- 1 to 2 ms); format: functional; conditions: Cavia porcellus; how it was run: as §2
[15] = Cardioprotective effect in Langendorff perfused guinea pig spontaneously beating […] assessed as intraventicular conduction time at 0.1 uM (RVb = 19 to 24 +/- 1 to 2 ms); format: functional; conditions: Cavia porcellus; how it was run: as §2
[16] = Cardioprotective effect in Langendorff perfused guinea pig spontaneously beating […] assessed as intraventicular conduction time at 0.01 uM (RVb = 19 to 24 +/- 1 to 2 ms); format: functional; conditions: Cavia porcellus; how it was run: as §2
[17] = Cardioprotective effect in Langendorff perfused guinea pig spontaneously beating […] assessed as intraventicular conduction time at 0.001 uM (RVb = 19 to 24 +/- 1 to 2 ms); format: functional; conditions: Cavia porcellus; how it was run: as §2
[18] = Cardioprotective effect in Langendorff perfused guinea pig spontaneously beating […] assessed as atrioventicular conduction time at 10 uM (RVb = 50 to 55 +/- 1 to 4 ms); format: functional; conditions: Cavia porcellus; how it was run: as §2
[19] = Cardioprotective effect in Langendorff perfused guinea pig spontaneously beating […] assessed as atrioventicular conduction time at 0.1 uM (RVb = 50 to 55 +/- 1 to 4 ms); format: functional; conditions: Cavia porcellus; how it was run: as §2
[20] = Cardioprotective effect in Langendorff perfused guinea pig spontaneously beating […] assessed as atrioventicular conduction time at 0.01 uM (RVb = 50 to 55 +/- 1 to 4 ms); format: functional; conditions: Cavia porcellus; how it was run: as §2
[21] = Cardioprotective effect in Langendorff perfused guinea pig spontaneously beating […] assessed as atrioventicular conduction time at 0.001 uM (RVb = 50 to 55 +/- 1 to 4 ms); format: functional; conditions: Cavia porcellus; how it was run: as §2
Heart [22] = assay: Cardioprotective effect in Langendorff perfused guinea pig spontaneously beating […] assessed as heart rat at 0.001 uM (RVb = 175 to 190 +/- 5 to 11 bpm); format: functional, Cavia porcellus
Heart [23] = assay: Cardioprotective effect in Langendorff perfused guinea pig spontaneously beating […] assessed as heart rat at 0.01 uM (RVb = 175 to 190 +/- 5 to 11 bpm); format: functional, Cavia porcellus
Heart [24] = assay: Cardioprotective effect in Langendorff perfused guinea pig spontaneously beating […] assessed as heart rat at 0.1 uM (RVb = 175 to 190 +/- 5 to 11 bpm); format: functional, Cavia porcellus
Heart [25] = assay: Cardioprotective effect in Langendorff perfused guinea pig spontaneously beating […] assessed as heart rat at 1 uM (RVb = 175 to 190 +/- 5 to 11 bpm); format: functional, Cavia porcellus
Heart [26] = assay: Cardioprotective effect in Langendorff perfused guinea pig spontaneously beating […] assessed as heart rat at 10 uM (RVb = 175 to 190 +/- 5 to 11 bpm); format: functional, Cavia porcellus
[27] = Negative chronotropic activity against potassium-induced contraction in guinea pig left atrium assessed as decrease atrial rate at 0.5 uM relative to control; format: functional, Cavia porcellus, Cardiac atrium; set-up: scale not given: the % may be the effect or the level left
[28] = Negative inotropic activity against potassium-induced contraction in guinea pig left atrium assessed as decrease in developed tension; format: functional, tissue-based; conditions: Cavia porcellus, Cardiac atrium
[29] = Negative chronotropic activity against potassium-induced contraction in guinea pig left atrium assessed as decrease atrial rate at 50 uM relative to control; format: functional, Cavia porcellus, Cardiac atrium; set-up: scale not given: the % may be the effect or the level left
[30] = Antiarrhythmic activity in sinusoidal alternating current-induced guinea pig left atrium assessed as increase in current strength at which extra beats occur at 50 uM measured every 30 mins; format: functional, Cavia porcellus, Cardiac atrium; how it was run: as §1
[31] = Negative chronotropic activity against potassium-induced contraction in guinea pig left atrium assessed as decrease atrial rate at 100 uM relative to control; format: functional, Cavia porcellus, Cardiac atrium; set-up: scale not given: the % may be the effect or the level left
[32] = Negative inotropic activity against potassium-induced contraction in guinea pig left atrium assessed as decrease in developed tension at 5 uM relative to control; format: functional, Cavia porcellus, Cardiac atrium; set-up: scale not given: the % may be the effect or the level left
Aorta [33] = assay: Negative inotropic activity in potassium depolarized guinea pig aortic strip assessed as inhibition of calcium-induced contraction at 1 uM; format: functional, tissue-based; conditions: Cavia porcellus
Cavia porcellus = organism: Cavia porcellus; assay: Negative inotropic activity in guinea pig longitudinal smooth muscle assessed as inhibition of calcium-induced contraction at 1 uM; format: functional
[34] = Negative inotropic activity against potassium-induced contraction in guinea pig left atrium assessed as decrease in developed tension at 50 uM relative to control; format: functional, Cavia porcellus, Cardiac atrium; set-up: scale not given: the % may be the effect or the level left

EC50 [28] [nM] | SMILES | inhibition at 100 µM (Aorta [1]) [%] | Activity [4] [%] | EC50 [5] [nM] | Activity [6] [%] | Activity [7] [ms] | Activity [8] [ms] | AV conduction time [9] [ms] | Activity [10] [ms] | Activity [11] [ms] | Activity [12] [ms] | intraventricular conduction time [13] [ms] | intraventricular conduction time [14] [ms] | intraventricular conduction time [15] [ms] | intraventricular conduction time [16] [ms] | intraventricular conduction time [17] [ms] | AV conduction time [18] [ms] | AV conduction time [19] [ms] | AV conduction time [20] [ms] | AV conduction time [21] [ms] | further results
100 | O=C(C[C@@H]1CCCN2CCCC[C@H]12)Nc1c(Cl)cccc1Cl | 6 | – | – | – | – | – | – | – | – | – | – | – | – | – | – | – | – | – | – | Activity [29]: 15%; Activity [30]: 32%
18 | COc1cc(NC(C)=O)c(Cl)cc1C(=O)NC[C@@H]1CCCN2CCCC[C@H]12 | 4 | – | 240 | 84 | 155 | 152 | 56 | 150 | 141 | 139 | 22 | 22 | 21 | 20 | 20 | 56 | 53 | 54 | 52 | Activity [31]: 6%; Activity [32]: 93%; Activity (Heart [22]): 172 bpm; Activity (Heart [23]): 170 bpm; Activity (Heart [24]): 168 bpm; Activity (Heart [25]): 167 bpm; Activity (Heart [26]): 165 bpm; inhibition (Aorta [33]): inactive; inhibition (Cavia porcellus): inactive
44 | Cc1cc(C(=O)c2ccccc2)ccc1NC(=O)C[C@@H]1CCCN2CCCC[C@H]12 | – | 79 | 150 | – | 170 | 162 | 56 | 155 | 154 | 158 | 25 | 22 | 23 | 20 | 23 | 57 | 53 | 54 | 54 | EC50 [2]: 6.14 µM; Activity [31]: 59%; Activity [30]: 64%; Activity (Heart [22]): 177 bpm; Activity (Heart [23]): 171 bpm; Activity (Heart [24]): 158 bpm; Activity (Heart [25]): 145 bpm; Activity (Heart [26]): 137 bpm
350 | COc1cc(N)c(Cl)cc1C(=O)NC[C@@H]1CCCN2CCCC[C@H]12 | 6 | – | 6730 | – | – | – | – | – | – | – | – | – | – | – | – | – | – | – | – | Activity [29]: 22%; Activity [34]: 95%; Activity [30]: 113%

The next lines start with the molecule.

SMILES | EC50 [28] [nM] | inhibition at 100 µM (Aorta [1]) [%] | Activity [4] [%] | EC50 [5] [nM] | Activity [6] [%] | Activity [7] [ms] | Activity [8] [ms] | AV conduction time [9] [ms] | Activity [10] [ms] | Activity [11] [ms] | Activity [12] [ms] | intraventricular conduction time [13] [ms] | intraventricular conduction time [14] [ms] | intraventricular conduction time [15] [ms] | intraventricular conduction time [16] [ms] | intraventricular conduction time [17] [ms] | AV conduction time [18] [ms] | AV conduction time [19] [ms] | AV conduction time [20] [ms] | AV conduction time [21] [ms] | further results
Cc1cccc(C)c1NCCSC[C@@H]1CCCN2CCCC[C@H]12 | – | 34 | 37 | 310 | 129 | 175 | 170 | 57 | 168 | 162 | 160 | 26 | 25 | 24 | 23 | 23 | 60 | 55 | 55 | 55 | EC50 [2]: 8.42 µM; Activity [3]: 62%; Activity (Heart [22]): 186 bpm; Activity (Heart [23]): 185 bpm; Activity (Heart [24]): 179 bpm; Activity (Heart [25]): 158 bpm; Activity (Heart [26]): 142 bpm
Cc1cc(C(=O)c2ccccc2)cc(C)c1NC(=O)C[C@@H]1CCCN2CCCC[C@H]12 | – | – | – | – | – | – | – | – | – | – | – | – | – | – | – | – | – | – | – | – | Activity [27]: 70%
CCCCc1oc2ccccc2c1C(=O)c1cc(I)c(OCCN(CC)CC)c(I)c1 | – | – | – | – | – | – | – | 56 | – | – | – | 24 | 22 | 21 | 20 | 20 | 58 | 55 | 55 | 54 | –
Cc1cc(C)c(NCC[C@@H]2CCCN3CCCC[C@H]23)c(C)c1 | 34 | 37 | 89 | 8150 | 63 | – | – | – | – | – | – | – | – | – | – | – | – | – | – | – | Activity [29]: 44%
CCN(CC)CCNC(=O)c1ccc(N)cc1 [PROCAINAMIDE] | – | 2 | – | – | – | – | – | – | – | – | – | – | – | – | – | – | – | – | – | – | –
